# Only some compounds are listed: those with a hit (about 4.1% of all), similar ones and a draw of the others.
# KCNK3 inh – human KCNK3 channel inhibition, primary screen; O14649; CHO-KCNK3 thallium flux, FluxOR fluorescence; active compounds read low; B-score at 10 µM; 340,000 compounds, 0.84% hits; AID 602410;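 active = B-score under library mean minus 4 SD, starting fluorescence ratio at most library mean plus 5 SD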;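 also: more negative B-score means stronger inhibition of thallium flux through KCNK3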
# hERG rescue – compounds protecting human hERG from proarrhythmic drug block. AID 1511. activation (rescue from dofetilide block), less the hit threshold, % at 10 µM. 310,000 compounds, 0.51% hits. CHO-hERG, FluxOR thallium flux, dofetilide IC70 present. Q12809;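 active = activation above the mean of controls blocked by dofetilide plus 5 SD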;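 also: thallium influx through hERG after potassium depolarization seen as dye fluorescence rise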
# Target sequence (Q12809 whole entry, looked up): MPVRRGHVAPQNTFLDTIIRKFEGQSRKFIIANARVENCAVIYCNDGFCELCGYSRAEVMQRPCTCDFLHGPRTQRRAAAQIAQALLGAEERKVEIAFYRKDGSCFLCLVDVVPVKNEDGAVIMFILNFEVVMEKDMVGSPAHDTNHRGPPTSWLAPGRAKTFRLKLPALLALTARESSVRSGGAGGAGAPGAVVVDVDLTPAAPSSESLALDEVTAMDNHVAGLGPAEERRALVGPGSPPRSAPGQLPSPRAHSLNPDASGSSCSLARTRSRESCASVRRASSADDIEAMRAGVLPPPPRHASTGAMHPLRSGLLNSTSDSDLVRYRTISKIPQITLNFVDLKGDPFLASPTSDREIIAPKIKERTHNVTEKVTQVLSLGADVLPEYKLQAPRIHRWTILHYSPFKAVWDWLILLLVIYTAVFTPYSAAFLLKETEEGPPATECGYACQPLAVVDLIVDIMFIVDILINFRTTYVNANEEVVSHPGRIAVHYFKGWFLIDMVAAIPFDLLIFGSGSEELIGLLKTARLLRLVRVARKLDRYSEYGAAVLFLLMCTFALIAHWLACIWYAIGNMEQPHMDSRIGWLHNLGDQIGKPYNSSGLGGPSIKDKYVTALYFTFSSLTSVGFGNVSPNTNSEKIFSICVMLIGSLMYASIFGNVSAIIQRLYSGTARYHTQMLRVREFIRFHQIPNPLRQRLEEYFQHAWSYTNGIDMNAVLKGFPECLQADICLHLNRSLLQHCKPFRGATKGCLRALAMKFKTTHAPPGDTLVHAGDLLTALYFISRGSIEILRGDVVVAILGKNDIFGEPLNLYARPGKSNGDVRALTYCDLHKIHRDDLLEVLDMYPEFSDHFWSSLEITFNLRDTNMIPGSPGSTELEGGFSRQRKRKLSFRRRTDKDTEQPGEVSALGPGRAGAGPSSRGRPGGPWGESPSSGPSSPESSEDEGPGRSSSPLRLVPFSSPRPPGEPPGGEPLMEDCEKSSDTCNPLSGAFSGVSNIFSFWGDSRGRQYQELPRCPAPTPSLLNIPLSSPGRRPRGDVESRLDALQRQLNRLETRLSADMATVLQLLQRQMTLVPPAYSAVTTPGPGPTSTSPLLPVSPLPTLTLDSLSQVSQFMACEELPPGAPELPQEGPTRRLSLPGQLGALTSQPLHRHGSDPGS
# KCNK9 inh – human KCNK9 channel inhibition. Q9NPC2. 310,000 compounds, 1.2% hits. HEK293 KCNK9, FluxOR thallium flux fluorescence; active compounds read low. B-score at 10 µM;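 active = ratio B-score over 3 SD below the library mean, with starting fluorescence within 5 SD of its mean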;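 also: negative B-score means less thallium flux so channel inhibition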
# KCC2 mod – modulates chloride dependent transport by human KCC2. B-score of Tl+ flux slope (higher = more flux/activation; lower = inhibition) at 10 µM. KCC2 cells, thallium flux FluoZin-2 fluorescence. 190,000 compounds, 2.2% hits;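 active = thallium flux slope and its plate-corrected score both differing from the plate sample mean at a set confidence after two filtering rounds, in either direction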;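 also: slope of fluorescence scaled to starting intensity during 10 to 20 s after thallium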
# KCNQ1 inh – inhibitors of human KCNQ1 potassium channel | B-score at 10 µM | 310,000 compounds, 1.3% hits | CHO-K1 KCNQ1, FluxOR thallium flux fluorescence; active compounds read high | P51787;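 active = compounds whose thallium flux B-score, printed positive for inhibition, exceeds three library SD while starting fluorescence stays within three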;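 also: channel opened by potassium depolarization with thallium stimulus after 20 min compound exposure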
# KCNQ1 pot – human KCNQ1 channel potentiation or activation | 310,000 compounds, 0.35% hits | CHO-K1 KCNQ1, thallium flux FluxOR fluorescence; active compounds read high | P51787 | B-score at 10 µM;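 active = fluorescence ratio B-score, a plate-corrected score, at least three library SD, with initial intensity B-score within 5 SD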
#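 Medium – assay buffer, equal DMSO in all wells · Material – CHO-K1 cell line with stable KCNQ1 potassium channel expression · Signal – kinetic FluxOR thallium fluorescence, 10-s 1-Hz baseline, 110-s post-stimulus read · Compound – single concentration per compound, DMSO matched to controls · Schedule – 37 °C overnight plating, 90-min dark dye load, 20-min compound pretreatment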
# KCNK9 block conf – human KCNK9 inhibitor confirmation; shares compounds with KCNK9 inh; HEK293 KCNK9 cells, FluxOR thallium flux fluorescence; inhibition, % at 10 µM; 4,900 compounds, 43% hits; AID 492992;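 active = thallium signal inhibited by more than 5 SD of the compound-free buffer control wells, on both duplicate plates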
# Kir21 sel – mouse Kir2.1 off-target activity of KCNK9 modulators; shares compounds with KCNK9 inh; Kir2.1 cells, FluxOR thallium flux fluorescence; inhibition, % at 10 µM; 4,900 compounds, 4% hits; AID 492993;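 active = thallium signal drop more than 5 SD beyond the mean of the no-compound control wells, seen in both duplicate plates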;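 also: signal is fluorescence rise after thallium addition divided by baseline fluorescence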
# KCNK9 uninduced – second check of KCNK9 modulator effects in non-induced HEK293 cells | AID 492997 | 4,900 compounds, 40% hits | inhibition, % at 10 µM | shares compounds with KCNK9 inh | FluxOR thallium flux;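 active = thallium signal drop beyond 5 SD of the untreated control mean, on both duplicate plates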
# Numbers stand for hits; n = inactive; x = no result given.
SMILES,KCNK3 inh,hERG rescue,KCNK9 inh,KCC2 mod,KCNQ1 inh,KCNQ1 pot,KCNK9 block conf,Kir21 sel,KCNK9 uninduced
CCOC(=O)c1cccc(COC(=O)c2cccc(-c3nnc(-c4ccccc4)o3)c2)c1,n,n,-19,n,n,n,68%,n,24%
COc1ccc2c(c1)-c1nc(NC(=O)c3ccco3)sc1CC2,n,n,-11,n,n,n,48%,n,n
Cc1ccccc1CC1(CO)CCCN(C(=O)c2cc(Cl)ccc2F)C1 (stereo not drawn),n,n,n,n,n,n,x,x,x
O=C(CSC1=NCCN1)Nc1cccc(C(F)(F)F)c1,n,n,-9.9,n,n,n,32%,n,24%
CCCOc1ccc(CNC(=O)Cc2cccs2)cc1,n,n,n,x,n,n,x,x,x
Cc1ccc2oc(C(=O)N(C)Cc3ccc(C)o3)c(C)c2c1,n,n,n,x,n,n,n,n,25.0%
CCC(=O)N1c2ccc(S(=O)(=O)NC3CCCCC3)cc2CC1C (stereo not drawn),n,n,n,x,n,n,x,x,x
COc1ccc(-c2nc3ccccc3nc2-c2ccccc2)cc1,n,n,n,n,n,n,x,x,x
S=C(Nc1ccccc1)Nc1ccc(Cl)cc1Cl,n,n,n,n,n,n,x,x,x
CC[C@H](C)[C@H]1CNC(=S)N1CC1CCN(CCC23CC4CC(CC(C4)C2)C3)CC1,n,x,x,x,x,x,x,x,x
CC(NC(=O)c1ccco1)c1nc(-c2ccccc2)no1 (stereo not drawn),n,n,n,x,n,n,x,x,x
CC(C)(C)C(=O)CSc1ncnc2sc3c(c12)CCC3,n,n,n,n,n,n,x,x,x
Cc1cccc(OCC(=O)OCC(=O)N2CCCc3ccccc32)c1C,n,x,x,x,x,x,x,x,x
CC(C)NC(=O)N(C)C[C@@H]1Oc2c(NC(=O)Nc3ccccc3)cccc2C(=O)N([C@H](C)CO)C[C@H]1C,n,x,x,x,x,x,x,x,x
COc1ccc(C)cc1NC(=O)CCNS(=O)(=O)c1cccc2nonc12,n,n,n,x,n,n,x,x,x
CC(C)OC(=O)CSc1nnc(SCc2cccc3ccccc23)s1,n,n,n,x,n,n,n,n,n
CCCCN1CC[C@H]2C=CC[C@@H](C(=O)NCc3ccc(OC)cc3)[C@H]2C1=O,n,n,n,x,n,n,x,x,x
CCOC(=O)c1ccc(NC(=O)C2C3CCCCC32)cc1 (stereo not drawn),n,n,-9.42,x,n,n,n,n,n
FC(F)(F)c1ccccc1CN1CCCC(N2CCN(c3ccccc3)CC2)C1 (stereo not drawn),n,n,n,x,n,n,n,n,n
COc1ccc(C2C(=O)NN=C2C)cc1 (stereo not drawn),n,x,x,x,x,x,x,x,x
Cc1cccc(NC(=O)CN2CCN(C(=O)C3CCCO3)CC2)c1C (stereo not drawn),n,n,n,x,n,n,x,x,x
COc1ccccc1Nc1nnc(SCc2cc(=O)n3ccsc3n2)s1,n,n,n,n,n,n,x,x,x
Cc1cc(C)nc(N=Nc2c(O)n(Cc3ccc(Cl)cc3)c3ccccc23)n1,n,n,-18,n,n,n,72%,n,26%
O=[N+]([O-])c1ccc2nc(Cl)nc(-c3ccccc3)c2c1,n,n,n,x,n,n,x,x,x
CCCCCc1ccc(OCCOCCn2c[n+](C)c3ccccc32)c(CCCCC)c1,n,n,-8.4,n,7,n,53%,61%,n
O=C1CC(N2CCN(S(=O)(=O)c3cccc(C(F)(F)F)c3)CC2)C(=O)N1Cc1ccccc1 (stereo not drawn),n,n,n,n,n,n,n,n,n
c1ccc(-n2nnnc2SCc2ccccn2)cc1,n,n,n,n,n,n,x,x,x
COC(=O)Nc1nn(-c2ccc(C)cc2)c(=O)c(C#N)c1C,n,n,n,x,n,n,x,x,x

# Source: PubChem (several laboratories)
